In general, IC50 refers to the midpoint of a concentration-inhibition curve. A high value points to weaker potency. For orientation: inhibition means the change of the read-out against control, counted positive when it falls. A lower inhibition goes with a weak effect.

In assay [1] the test system is A549. As to the kind of experiment: Antiproliferative activity against human A549 cells after 48 hrs by CCK-8 assay. Type of assay: functional, cell-based. Conditions: A549, 48 h. In outline:
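A549 cells in RPMI1640 with 10% newborn calf serum and 1% penicillin-streptomycin at 37 °C, 5% CO2. Seeded 5 × 10³ cells/well, compounds added after 12 h from DMSO stocks diluted in medium (final DMSO < 0.1% v/v). After 48 h, CCK-8 added for 2 h and OD read at 490 nm. IC50 by Probit regression of inhibition ratio against concentration. At least three experiments.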
In general terms: Tetrazolium dyes change colour on reduction, which living cells bring about.

Assay [2] relates to A549. As to the kind of experiment: Antiproliferative activity against human A549 cells at 30 uM after 24 to 72 hrs by CCK-8 assay. The assay is classed as functional. In outline: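 Time course in A549 cells seeded 5 × 10³ cells/well. Compounds tested at 1, 3, 10 and 30 […] for the periods shown, with final DMSO < 0.1%. Viability by CCK-8 (2 h, OD 490 nm). Mean ± S.D. of three experiments done in triplicate, one-way ANOVA against 24 h and 48 h.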

Take `CC(C)(C)N(Cc1ccccc1Br)Cc1ccccc1Br`: the IC50 in the assay on A549 [1] is over 30 µM.
As to `Brc1ccccc1CN(Cc1ccccc1Br)C1CCCCC1`, the inhibition at 30 µM with A549 [2] came to 9.39%. The IC50 in the assay on A549 [1] was over 30 µM.
As to `Brc1ccccc1CN(Cc1ccccc1Br)c1ccccc1`, in the assay on A549 [1], the 50% inhibitory concentration (IC50) is over 30 µM.

The values above are taken from ChEMBL document CHEMBL3232953, “Synthesis, characterization and anti-proliferative activity of heterocyclic hypervalent organoantimony compounds” (Eur J Med Chem, 2014).
